Assays:
HeLa [1] = experiment: Induction of p21 promoter gene in human HeLa cells assessed as percent induction activity at 3 uM relative to SNDX-275; assay type: functional
A204 [2] = experiment: Induction of klf2 promoter gene in human A204 cells assessed as percent induction activity at 3 uM relative to SNDX-275; assay type: functional
HeLa [3] = experiment: Selectivity ratio for induction of p21 promoter gene in human HeLa cells to induction of klf2 promoter gene in human A204 cells at 3 uM; assay type: functional
HeLa [4] = experiment: Induction of p21 promoter gene in human HeLa cells assessed as percent induction activity at 10 uM relative to SNDX-275; assay type: functional
A204 [5] = experiment: Induction of klf2 promoter gene in human A204 cells assessed as percent induction activity at 10 uM relative to SNDX-275; assay type: functional
HeLa [6] = experiment: Selectivity ratio for induction of p21 promoter gene in human HeLa cells to induction of klf2 promoter gene in human A204 cells at 10 uM; assay type: functional
Histone deacetylase 1 = Histone deacetylase 1 (Homo sapiens, UniProt Q13547); experiment: Inhibition of HDAC1
Sequence of Histone deacetylase 1 (Q13547 whole entry): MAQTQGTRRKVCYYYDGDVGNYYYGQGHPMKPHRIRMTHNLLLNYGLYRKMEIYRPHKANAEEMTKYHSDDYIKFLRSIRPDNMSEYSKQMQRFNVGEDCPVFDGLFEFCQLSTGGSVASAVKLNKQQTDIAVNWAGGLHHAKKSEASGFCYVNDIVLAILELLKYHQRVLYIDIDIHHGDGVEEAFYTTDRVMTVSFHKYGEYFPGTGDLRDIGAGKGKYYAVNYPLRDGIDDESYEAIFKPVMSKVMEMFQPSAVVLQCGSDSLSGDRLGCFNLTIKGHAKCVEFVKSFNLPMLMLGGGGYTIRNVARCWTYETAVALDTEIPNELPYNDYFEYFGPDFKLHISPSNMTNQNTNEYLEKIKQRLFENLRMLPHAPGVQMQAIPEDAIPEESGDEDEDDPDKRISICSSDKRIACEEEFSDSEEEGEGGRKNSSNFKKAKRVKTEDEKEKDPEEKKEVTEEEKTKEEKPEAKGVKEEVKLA

Histone deacetylase 2 = Histone deacetylase 2 (Homo sapiens, UniProt Q92769); experiment: Inhibition of HDAC2
Sequence of Histone deacetylase 2 (Q92769 whole entry): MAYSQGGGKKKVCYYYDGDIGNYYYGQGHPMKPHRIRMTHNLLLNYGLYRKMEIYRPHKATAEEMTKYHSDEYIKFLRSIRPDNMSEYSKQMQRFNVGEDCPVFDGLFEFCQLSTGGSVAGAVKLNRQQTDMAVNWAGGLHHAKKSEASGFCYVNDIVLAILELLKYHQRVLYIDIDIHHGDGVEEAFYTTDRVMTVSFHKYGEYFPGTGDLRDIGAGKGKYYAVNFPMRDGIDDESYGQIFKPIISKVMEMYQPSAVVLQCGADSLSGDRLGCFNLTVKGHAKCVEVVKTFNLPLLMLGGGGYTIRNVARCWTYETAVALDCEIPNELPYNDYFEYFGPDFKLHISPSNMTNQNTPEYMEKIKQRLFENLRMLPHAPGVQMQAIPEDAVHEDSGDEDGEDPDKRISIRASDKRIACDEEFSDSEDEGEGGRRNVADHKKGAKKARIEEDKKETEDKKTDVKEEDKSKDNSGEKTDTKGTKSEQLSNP

Histone deacetylase 3 = Histone deacetylase 3 (Homo sapiens, UniProt O15379)
Sequence of Histone deacetylase 3 (O15379 whole entry): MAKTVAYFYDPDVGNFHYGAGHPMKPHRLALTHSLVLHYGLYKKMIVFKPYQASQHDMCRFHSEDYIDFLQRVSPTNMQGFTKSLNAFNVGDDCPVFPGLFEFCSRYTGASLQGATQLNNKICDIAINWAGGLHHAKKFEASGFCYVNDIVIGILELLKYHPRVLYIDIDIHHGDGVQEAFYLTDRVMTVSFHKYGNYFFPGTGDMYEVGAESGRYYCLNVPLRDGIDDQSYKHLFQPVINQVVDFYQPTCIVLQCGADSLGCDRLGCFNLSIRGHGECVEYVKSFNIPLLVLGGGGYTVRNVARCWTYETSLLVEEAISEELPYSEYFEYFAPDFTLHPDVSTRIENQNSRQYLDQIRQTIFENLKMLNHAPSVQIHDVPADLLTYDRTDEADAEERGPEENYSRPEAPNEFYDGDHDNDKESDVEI

HeLa [7] = experiment: Antiproliferative activity against human HeLa cells after 72 hrs by tetrazolium dye assay; assay type: functional
Method in brief: (§1)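 Tetrazolium dye proliferation assay over 72 h, with half-log serial dilutions from 30 µM down to 100 nM. GI50 was derived from the dose-response.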

U2OS = experiment: Antiproliferative activity against human U2OS cells after 72 hrs by tetrazolium dye assay; assay type: functional; method in brief: as §1
HepG2 = experiment: Antiproliferative activity against human HepG2 cells after 72 hrs by tetrazolium dye assay; assay type: functional; conditions: HepG2, 72 h; method in brief: as §1
MCF7 = experiment: Antiproliferative activity against human MCF7 cells after 72 hrs by tetrazolium dye assay; assay type: functional; conditions: MCF7, 72 h; method in brief: as §1
HL-60 = experiment: Antiproliferative activity against human HL60 cells after 72 hrs by tetrazolium dye assay; assay type: functional; conditions: HL-60, 72 h; method in brief: as §1
HCT-116 [8] = experiment: Antiproliferative activity against human HCT116 cells after 72 hrs by tetrazolium dye assay; assay type: functional; conditions: HCT-116, 72 h; method in brief: as §1
HCT-116 [9] = experiment: Induction of acetylated H4 level in human HCT116 cells after 24 hrs; assay type: functional, cell-based
Method in brief: (§2)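 HCT-116 cells treated for 24 h across a range of concentrations. Acetylated histone H4 and endogenous p21, or cell-cycle distribution, were assessed.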

HCT-116 [10] = experiment: Induction of endogenous p21 level in human HCT116 cells after 24 hrs; assay type: functional, cell-based; method in brief: as §2
HCT-116 [11] = experiment: Cell cycle arrest in human HCT116 cells after 24 hrs; assay type: functional, cell-based; method in brief: as §2
HCT-116 [12] = experiment: Induction of apoptosis in human HCT116 cells after 48 hrs by annexin V/FACS analysis; assay type: functional, cell-based
Method in brief: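 HCT-116 cells exposed for 48 h to several concentrations or vehicle. Apoptosis was scored as percent annexin V-positive cells by FACS.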

HeLa [13] = experiment: Antiproliferative activity against human HeLa cells assessed as growth at 3 uM after 24 hrs; assay type: functional; conditions: read-out: Activity
Method in brief: (§3)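 HeLa and A204 cells exposed to test agents at 3 or 10 µM for 24 h. Growth is expressed as percent of vehicle-treated control cells.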

HeLa [14] = experiment: Antiproliferative activity against human HeLa cells assessed as growth at 10 uM after 24 hrs; assay type: functional; conditions: read-out: Activity; method in brief: as §3
A204 [15] = experiment: Antiproliferative activity against human A204 cells assessed as growth at 3 uM after 24 hrs; assay type: functional; conditions: A204, 24 h, read-out: Activity; method in brief: as §3
A204 [16] = experiment: Antiproliferative activity against human A204 cells assessed as growth at 10 uM after 24 hrs; assay type: functional; conditions: A204, 24 h, read-out: Activity; method in brief: as §3

| Structure (SMILES) | Activity (HeLa [1]) [%] | Activity (A204 [2]) [%] | Activity (HeLa [3]) | Activity (HeLa [4]) [%] | Activity (A204 [5]) [%] | Activity (HeLa [6]) | further results |
| --- | --- | --- | --- | --- | --- | --- | --- |
| Nc1ccccc1NC(=O)/C=C/c1ccc(C(NCCN2CCSCC2)C(=O)Nc2ccc(C(F)(F)F)cc2)cc1 (configuration not stated) | 71 | 77 | 0.9 | 95 | 63 | 1.5 | – |
| Nc1ccccc1NC(=O)/C=C/c1ccc(C(NCCN2CCOCC2)C(=O)Nc2ccc(C(F)(F)F)cc2)cc1 (configuration not stated) | 86 | 64 | 1.4 | 116 | 38 | 3.1 | IC50 (Histone deacetylase 1): 60 nM; IC50 (Histone deacetylase 2): 290 nM; IC50 (Histone deacetylase 3): 460 nM; GI50 (HeLa [7]): 2200 nM; GI50 (U2OS): 1000 nM; GI50 (HepG2): 1700 nM; GI50 (MCF7): 1900 nM; GI50 (HL-60): 400 nM; GI50 (HCT-116 [8]): 1000 nM; Activity (HCT-116 [9]): Dose-dependent effect; Activity (HCT-116 [10]): Dose-dependent effect; Activity (HCT-116 [11]): Dose-dependent effect; Activity (HCT-116 [12]): Dose-dependent effect |
| Nc1ccccc1NC(=O)/C=C/c1ccc(C(NCCN2CCCCC2)C(=O)Nc2ccc(C(F)(F)F)cc2)cc1 (configuration not stated) | 163 | 69 | 2.4 | 77 | 85 | 0.9 | – |
| N#Cc1ccc(-c2ccc(NC(=O)C(NCCN3CCCCC3)c3ccc(/C=C/C(=O)Nc4ccccc4N)cc3)cc2)cc1 (configuration not stated) | 128 | 72 | 1.8 | 157 | 92 | 1.7 | – |
| CN(CCN1CCOCC1)C(C(=O)Nc1ccc(OC(F)(F)F)cc1)c1ccc(/C=C/C(=O)Nc2ccccc2N)cc1 (configuration not stated) | 61 | 39 | 1.6 | 109 | 71 | 1.5 | – |
| Nc1ccccc1NC(=O)/C=C/c1ccc(C(NCCN2CCCCC2)C(=O)Nc2ccc(-c3ccc(C(F)(F)F)cc3F)cc2)cc1 (configuration not stated) | 110 | 65 | 1.7 | 153 | 84 | 1.8 | – |
| Nc1ccccc1NC(=O)/C=C/c1ccc(C(N)C(=O)Nc2ccc(C(F)(F)F)cc2)cc1 (configuration not stated) | 31 | 32 | 1 | 73 | 40 | 1.8 | – |
| CC(CNC(C(=O)Nc1ccc(-c2ccc(C3CC3)cc2)cc1)c1ccc(/C=C/C(=O)Nc2ccccc2N)cc1)N1CCOCC1 (configuration not stated) | 161 | 75 | 2.2 | 196 | 98 | 2 | – |
| CC(CNC(C(=O)Nc1ccc(OC(F)(F)F)cc1)c1ccc(/C=C/C(=O)Nc2ccccc2N)cc1)N1CCOCC1 (configuration not stated) | 160 | 72 | 2.2 | 104 | 44 | 2.4 | growth at 3 µM (HeLa [13]): 107%; growth at 10 µM (HeLa [14]): 83%; growth at 3 µM (A204 [15]): 97%; growth at 10 µM (A204 [16]): 93% |
| Nc1ccccc1NC(=O)/C=C/c1ccc(C(NCCN2C[C@@H]3C[C@H]2CO3)C(=O)Nc2ccc(OC(F)(F)F)cc2)cc1 (some centres not stated) | 98 | 39 | 2.6 | 152 | 63 | 2.4 | growth at 3 µM (HeLa [13]): 103%; growth at 10 µM (HeLa [14]): 82%; growth at 3 µM (A204 [15]): 97%; growth at 10 µM (A204 [16]): 90% |
| Nc1ccccc1NC(=O)/C=C/c1ccc(C(NCCN2CCCCC2)C(=O)Nc2ccc(-c3ccc(C(F)(F)F)c(F)c3)cc2)cc1 (configuration not stated) | 77 | 32 | 2.4 | 92 | 54 | 1.7 | – |
| COCCNC(C(=O)Nc1ccc(C(F)(F)F)cc1)c1ccc(/C=C/C(=O)Nc2ccccc2N)cc1 (configuration not stated) | 36 | 45 | 0.8 | 64 | 56 | 1.1 | – |
| Nc1ccccc1NC(=O)/C=C/c1ccc(C(NCCCN2CCOCC2)C(=O)Nc2ccc(C(F)(F)F)cc2)cc1 (configuration not stated) | 139 | 73 | 1.9 | 130 | 79 | 1.7 | – |
| CN(C)CCNC(C(=O)Nc1ccc(C(F)(F)F)cc1)c1ccc(/C=C/C(=O)Nc2ccccc2N)cc1 (configuration not stated) | 138 | 69 | 2 | 134 | 93 | 1.4 | – |
| Nc1ccccc1NC(=O)/C=C/c1ccc(C(C(=O)Nc2ccc(C(F)(F)F)cc2)N2CCCC2)cc1 (configuration not stated) | 85 | 62 | 1.4 | 89 | 69 | 1.3 | – |
| CN(C)CCNC(C(=O)Nc1ccc(OC(F)(F)F)cc1)c1ccc(/C=C/C(=O)Nc2ccccc2N)cc1 (configuration not stated) | 152 | 85 | 1.8 | 182 | 74 | 2.5 | – |
| CC(C)c1ccc(-c2ccc(NC(=O)C(NCCN3CCCCC3)c3ccc(/C=C/C(=O)Nc4ccccc4N)cc3)cc2)cc1 (configuration not stated) | 77 | 42 | 1.8 | 130 | 63 | 2.1 | – |
| CN(C)C(C(=O)Nc1ccc(C(F)(F)F)cc1)c1ccc(/C=C/C(=O)Nc2ccccc2N)cc1 (configuration not stated) | 24 | 45 | 0.5 | 43 | 33 | 1.3 | – |
| Nc1ccccc1NC(=O)/C=C/c1ccc(C(NCCCN2CCOCC2)C(=O)Nc2ccc(C3CC3)cc2)cc1 (configuration not stated) | 117 | 70 | 1.7 | 178 | 95 | 1.9 | – |
| Nc1ccccc1NC(=O)/C=C/c1ccc(C(NCCC2CCOCC2)C(=O)Nc2ccc(C(F)(F)F)cc2)cc1 (configuration not stated) | 53 | 55 | 1 | 64 | 58 | 1.1 | IC50 (Histone deacetylase 1): 200 nM; IC50 (Histone deacetylase 2): 800 nM; IC50 (Histone deacetylase 3): 1000 nM |
| CN(CCN1CCOCC1)C(C(=O)Nc1ccc(C(F)(F)F)cc1)c1ccc(/C=C/C(=O)Nc2ccccc2N)cc1 (configuration not stated) | 72 | 70 | 1 | 121 | 82 | 1.5 | – |
| Nc1ccccc1NC(=O)/C=C/c1ccc(C(NCc2ccco2)C(=O)Nc2ccc(C(F)(F)F)cc2)cc1 (configuration not stated) | 19 | 30 | 0.6 | 36 | 21 | 1.7 | – |
| Nc1ccccc1NC(=O)/C=C/c1ccc(C(NCCN2CCCCC2)C(=O)Nc2ccc(OC(F)(F)F)cc2)cc1 (configuration not stated) | 112 | 39 | 2.9 | 136 | 40 | 3.4 | growth at 3 µM (HeLa [13]): 105%; growth at 10 µM (HeLa [14]): 61%; growth at 3 µM (A204 [15]): 95%; growth at 10 µM (A204 [16]): 88% |
| Nc1ccccc1NC(=O)/C=C/c1ccc(C(NCCC2(O)CCOCC2)C(=O)Nc2ccc(C(F)(F)F)cc2)cc1 (configuration not stated) | 55 | 64 | 0.9 | 96 | 68 | 1.4 | – |
| Nc1ccccc1NC(=O)/C=C/c1ccc(C(NCCCN2CCOCC2)C(=O)Nc2ccc(OC(F)(F)F)cc2)cc1 (configuration not stated) | 83 | 38 | 2.2 | 144 | 58 | 2.5 | – |
| Nc1ccccc1NC(=O)/C=C/c1ccc(C(C(=O)Nc2ccc(C3CC3)cc2)N2CCCC2)cc1 (configuration not stated) | 100 | 58 | 1.7 | 148 | 98 | 1.5 | – |
| Nc1ccccc1NC(=O)/C=C/c1ccc(C(NCCN2CCCCC2)C(=O)Nc2ccc(-c3ccc(C4CC4)cc3)cc2)cc1 (configuration not stated) | 143 | 65 | 2.2 | 187 | 90 | 2.1 | growth at 3 µM (HeLa [13]): 103%; growth at 10 µM (HeLa [14]): 81%; growth at 3 µM (A204 [15]): 93%; growth at 10 µM (A204 [16]): 89%; IC50 (Histone deacetylase 1): 50 nM; IC50 (Histone deacetylase 2): 240 nM; IC50 (Histone deacetylase 3): 360 nM |

Source: ChEMBL document CHEMBL1641604, “Application of p21 and klf2 reporter gene assays to identify selective histone deacetylase inhibitors for cancer therapy” (Bioorg Med Chem Lett, 2011)
